Published values gathered from unrelated publications.
Each line is one published result; the experiments were not run side by side.
PADI4: Protein-arginine deiminase type-4 (PADI4, Homo sapiens, UniProt Q9UM07)
HRH1: Histamine H1 receptor (HRH1, Homo sapiens, UniProt P35367)
MAOB: Amine oxidase [flavin-containing] B (MAOB, Homo sapiens, UniProt P27338)
PKN1: Serine/threonine-protein kinase N1 (PKN1, Homo sapiens, UniProt Q16512)
CA9: Carbonic anhydrase 9 (CA9, Homo sapiens, UniProt Q16790)

With `CC(C)(C)n1nnc([C@H](CCCNC(=N)CCl)NC(=O)c2ccccc2C(=O)O)n1` the kinact/KI was 423 M⁻¹ s⁻¹ (PADI4; enzyme activity, inhibitor).
`CN1CCN(C2c3ccccc3C=Cc3ccccc32)CC1` has a koff of 0.000583 s⁻¹ (HRH1; binding).
The inhibition of `O=C(Nc1ccc([N+](=O)[O-])cc1Cl)c1ccc2ccccc2c1O` is reported as 28% (MAOB; enzyme activity, inhibitor; 1 µM, 20 min).
`CC(C)(O)[C@H]1CC[C@H](Nc2ccc3ncc(-c4cccc(C(F)(F)F)c4)n3n2)CC1` gave a remaining activity of 80.6% (Receptor-interacting serine/threonine-protein kinase 3 (RIPK3, Homo sapiens, UniProt Q9Y572); enzyme activity, inhibitor; 1 µM).
`COc1cc([N+](=O)[O-])ccc1NC(=O)c1ccc(Cl)cc1` gave an inhibition of 14% (MAOB; enzyme activity, inhibitor; 1 µM, 20 min).
`Cc1cccnc1C(=O)Nc1ccc(N2C(=O)c3ccccc3C2=O)c(Cl)c1` gave an Emax of 91% (Metabotropic glutamate receptor 1 (GRM1, Homo sapiens, UniProt Q13255); calcium signal, positive allosteric modulator; T-REx-293).
`Cn1c(=O)n(-c2ccc(C(C)(C)C#N)cc2)c2c3cc(-c4cnc5ccccc5c4)ccc3ncc21` gave an activity vs control of 84% (PKN1; enzyme activity, inhibitor; 1 µM).
The inhibition of `O=C(Nc1ccc([N+](=O)[O-])cc1[N+](=O)[O-])c1ccccc1O` is reported as 18% (MAOB; enzyme activity, inhibitor; 1 µM, 20 min).
`CC(C)CCN1c2nc(Nc3cc(F)c(O)c(F)c3)ncc2N(C)C(=O)C1C` (stereo not drawn) has an activity vs control of 64% (PKN1; enzyme activity, inhibitor; 1 µM).
With `CCOC(=O)C1CSc2[nH]c(=O)sc2C1c1cn(-c2ccccc2)nc1-c1ccc(C)cc1` (stereo not drawn) the inhibition was 76.9% (CA9; enzyme activity, inhibitor; 10 µM).
For `O=C(Nc1ccc([N+](=O)[O-])cc1Cl)c1ccc(Br)cc1`, the inhibition was 48% (MAOB; enzyme activity, inhibitor; 1 µM, 20 min).
`O=[N+]([O-])c1ccc(O[C@H]2O[C@H](CO)[C@@H](O)[C@H](O)[C@@H]2O)cc1` has a Km of 390 µM (Beta-mannosidase (Bacteroides thetaiotaomicron, UniProt Q8AAK6); enzyme activity, substrate, absorbance; pH 5.6).
For `CN1CCC(=C(c2ccccc2)c2ccccc2)CC1`, the kon was 2e+06 M⁻¹ s⁻¹ (HRH1; binding).
`CNc1nccc(-c2cccnc2Oc2cc(C(=O)Nc3cccc(C(F)(F)F)c3)ccc2C)n1` has an activity vs control of 88% (PKN1; enzyme activity, inhibitor; 1 µM).
`CCOC(=O)C1CSc2[nH]c(=O)sc2C1c1cn(-c2ccccc2)nc1-c1ccccc1` (stereo not drawn) gave an inhibition of 43.6% (CA9; enzyme activity, inhibitor; 1 µM).
With `O=C(Nc1ccc([N+](=O)[O-])cc1Cl)c1ccc2ccccc2c1` the inhibition was 58% (MAOB; enzyme activity, inhibitor; 1 µM, 20 min).
The activity vs control of `CCC(=O)N1CCN(c2ccc(-n3c(=O)ccc4cnc5ccc(-c6cnc7ccccc7c6)cc5c43)cc2C(F)(F)F)CC1` is reported as 97% (PKN1; enzyme activity, inhibitor; 1 µM).
`CCOC(=O)c1ccc(NC(=O)c2cc(Cl)ccc2O)cc1` gave an inhibition of 38% (MAOB; enzyme activity, inhibitor; 1 µM, 20 min).
The activity vs control of `C[C@@H](Oc1cc(-n2cnc3ccc(CN4CCN(C)CC4)cc32)sc1C(N)=O)c1ccccc1C(F)(F)F` is reported as 81% (PKN1; enzyme activity, inhibitor; 1 µM).
`CC1=C(C(=O)Nc2ccc([N+](=O)[O-])cc2Cl)Cc2ccccc21` has an inhibition of 44% (MAOB; enzyme activity, inhibitor; 1 µM, 20 min).
For `Oc1ccc2ccccc2c1SSc1c(O)ccc2ccccc12`, the activity vs control was 63% (PKN1; enzyme activity, inhibitor; 1 µM).
For `O=C1NC(=S)C(=Cc2cn(-c3ccccc3)nc2-c2ccc(Br)cc2)S1`, the inhibition was 12% (CA9; enzyme activity, inhibitor; 10 nM).
With `Nc1nc(N)c2nc(-c3cccc(O)c3)c(-c3cccc(O)c3)nc2n1` the activity vs control was 79% (PKN1; enzyme activity, inhibitor; 1 µM).
For `N=C(CCl)NCCC[C@H](NC(=O)c1ccccc1C(=O)O)c1nn[nH]n1`, the kinact/KI was 2660 M⁻¹ s⁻¹ (PADI4; enzyme activity, inhibitor).
